Reference: paper PMC9055608 (RSC Advances, 2020)
Values joined by “and” are separate entries in the source; they are usually repeats but may differ in a detail not shown here. Identical values can stand only once.

Columns and labels:
cancer cell lines = experiment: MTT assay, cancer cell lines; type: cell-based; conditions: Homo sapiens, read-out: IC50 of other tumour cells
How it was run: (§1)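 ATCC lines grown in DMEM or RPMI-1640 with 10% heat-inactivated FBS and 1% penicillin/streptomycin at 37 °C, 5% CO2. Log-phase cells seeded at about 4000–5000/well and left to adhere 24 h. Sextuplicate wells, 72 h. MTT for 4 h, then DMSO and absorbance. IC50 taken from dose–response curves.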

[1] = Biochemical indexes in serum and plasma; type: in vivo, mice; conditions: for BUN mean ± SD: plasma; for BUN mean ± SD / ALT mean ± SD / AST mean ± SD / CRE mean ± SD: DHDK micelles every day for 9 days; for ALT mean ± SD / AST mean ± SD / CRE mean ± SD: serum
How it was run: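 Female mice were split into four groups (n = 6) and injected daily for 9 days with test-compound micelles, following the dosing regimen of the xenograft study. Animals were killed on the last dosing day. Kits measured AST, ALT and creatinine in serum, and urea nitrogen in plasma.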

MCF-7 = experiment: MTT cell proliferation assay, MCF-7; type: cell-based, human; conditions: Homo sapiens, MCF7, 72 h
How it was run: as §1

MDA-MB453 = experiment: MTT cell proliferation assay, MDA-MB453; type: cell-based, human; conditions: Homo sapiens, MDA-MB-453, 72 h
How it was run: as §1

SKOV3 = experiment: MTT cell proliferation assay, SKOV3; type: cell-based, human; conditions: Homo sapiens, SK-OV-3, 72 h
How it was run: as §1

[2] = system: BEAS-2B human normal lung epithelial cell; experiment: MTT assay, cytotoxicity against normal cell line BEAS-2B; type: cell-based
How it was run: (§2)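 Cells seeded at about 4000–5000/well and allowed 24 h to adhere. MTT for 4 h, formazan dissolved in DMSO, absorbance read, and inhibition rate per concentration reported.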

MDA-MB231 = experiment: MTT cell proliferation assay, MDA-MB231; type: cell-based, human; conditions: Homo sapiens, MDA-MB-231, 72 h
How it was run: as §1

HT-29 = experiment: MTT cell proliferation assay, HT-29; type: cell-based, human; conditions: Homo sapiens, HT-29, 72 h
How it was run: as §1

DU-145 = experiment: MTT cell proliferation assay, DU-145; type: cell-based, human; conditions: Homo sapiens, DU-145, 72 h
How it was run: as §1

MCF-7 xenograft tumour [3] = experiment: Drug efficacy in vivo, MCF-7 breast cancer model; set-up: species or system nude mice
N87 = experiment: MTT cell proliferation assay, N87; type: cell-based, human; conditions: Homo sapiens, 72 h
How it was run: as §1

SKMEL-28 = experiment: MTT cell proliferation assay, SKMEL-28; type: cell-based, human; conditions: Homo sapiens, SK-MEL-28, 72 h
How it was run: as §1

A-549 = experiment: MTT cell proliferation assay, A-549; type: cell-based, human; conditions: Homo sapiens, A549, 72 h
How it was run: as §1

MCF-7 xenograft tumour [4] = experiment: Pathological tissue sections; type: in vivo, nude mice
How it was run: (§3)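 Tumour-bearing nude mice were anaesthetised and killed after the 9-day dosing. Heart, liver, spleen, lung, kidney, brain and tumour were fixed in 10% formalin, embedded in paraffin, cut into 4 μm sections and stained with haematoxylin–eosin.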

SKBR3 = experiment: MTT cell proliferation assay, SKBR3; type: cell-based, human; conditions: Homo sapiens, SK-BR-3, 72 h
How it was run: as §1

[5] = Mouse weight during in vivo efficacy study; set-up: species or system nude mice; conditions: during the nine days of treatment
in vivo = type: in vivo, rats
[6] = system: GES-1 human normal gastric epithelial cells; experiment: MTT assay, cytotoxicity against normal cell line GES-1; type: cell-based; conditions: for OD value (mean ± SD): GES-1
How it was run: as §2

[7] = system: normal cell lines (LO2, GES-1, BEAS-2B); experiment: MTT assay, normal cell lines; type: cell-based, human; conditions: all DHDK concentrations
How it was run: as §2

Tissue distribution = type: in vivo, SD rats; conditions: for CL / AUC(0-inf): rat; for CL: tail vein injection of DHDK solution; for AUC(0-inf): iv, 14 mg/kg
How it was run: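 SD rats (12 male, 12 female), fasted 12 h, received an intravenous dose of 14 mg kg−1 test-compound micelles. Six rats were killed at each of 0.25, 1, 4 and 24 h. Heart, liver, spleen, lung and kidney were rinsed in ice-cold saline, weighed, homogenised and stored at −80 °C. Samples were extracted with MTBE using curcumin internal standard. Analysis was by C18 LC-ESI-MS/MS (formic acid/acetonitrile gradient, MRM m/z 294.98→106.67).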

[8] = Pathological tissue sections; type: in vivo, nude mice; conditions: tissues exposed to different dosages; end of 9 day treatment; HE staining
How it was run: as §3

Calu-3 = experiment: MTT cell proliferation assay, Calu-3; type: cell-based, human; conditions: Homo sapiens, Calu-3, 72 h
How it was run: as §1

[9] = system: LO2 human normal liver cells; experiment: MTT assay, cytotoxicity against normal cell line LO2; type: cell-based
How it was run: as §2

A375 = experiment: MTT cell proliferation assay, A375; type: cell-based, human; conditions: Homo sapiens, A-375, 72 h
How it was run: as §1

[10] = Homo sapiens, GES1, read-out: Inhibition rate

## O=C(/C=C/CCc1ccc(O)cc1)/C=C/c1ccc(O)cc1 [DHDK, (1E,4E)-1,7-Bis(4-hydroxyphenyl)hepta-1,4-dien-3-one]
Cancer cell lines
  IC50: < 11 µM and < 3.25 µg/mL
[1]; all administration groups vs blank group
  liver and kidney toxicity (from BUN, CRE, AST, ALT): no potential liver and kidney toxicity
[1]; high dose group
  BUN mean ± SD: 9.86 ± 0.33 mmol/L
  ALT mean ± SD: 38.41 ± 0.67 U L^−1
  AST mean ± SD: 52.98 ± 3.07 U L^−1
  CRE mean ± SD: 82.97 ± 2.97 µmol/L
[1]; low dose group
  BUN mean ± SD: 10.16 ± 1.35 mmol/L
  ALT mean ± SD: 39.18 ± 0.81 U L^−1
  AST mean ± SD: 50.90 ± 3.04 U L^−1
  CRE mean ± SD: 78.85 ± 3.90 µmol/L
[1]; medium dose group
  BUN mean ± SD: 9.74 ± 0.47 mmol/L
  ALT mean ± SD: 39.70 ± 2.75 U L^−1
  AST mean ± SD: 50.93 ± 0.81 U L^−1
  CRE mean ± SD: 87.97 ± 7.63 µmol/L
MCF-7
  IC50: 9.09 ± 0.46 µM
MDA-MB453
  IC50: 10.4 ± 0.92 µM
SKOV3
  IC50: 9.59 ± 0.44 µM
[2]; DHDK 0.14 μmol·L^−1
  Inhibition rate: 0.059%
  OD value (mean ± SD): 0.66 ± 0.0017
[2]; DHDK 0.42 μmol·L^−1
  OD value (mean ± SD): 0.66 ± 0.0028
[2]; DHDK 1.26 μmol·L^−1
  OD value (mean ± SD): 0.66 ± 0.0027
[2]; DHDK 3.8 μmol·L^−1
  OD value (mean ± SD): 0.66 ± 0.0010
[2]; DHDK 11.3 μmol·L^−1
  OD value (mean ± SD): 0.64 ± 0.0028
[2]; DHDK 34.0 μmol·L^−1
  OD value (mean ± SD): 0.63 ± 0.0030
[2]; Homo sapiens, read-out: Inhibition rate, BEAS-2B, DHDK 0.42 μmol·L^−1
  inhibition at 0.42 µM: 0.5%
[2]; Homo sapiens, read-out: Inhibition rate, BEAS-2B, DHDK 1.26 μmol·L^−1
  inhibition at 1.26 µM: 0.83%
[2]; Homo sapiens, read-out: Inhibition rate, BEAS-2B, DHDK 3.8 μmol·L^−1
  inhibition at 3.8 µM: 0.86%
[2]; Homo sapiens, read-out: Inhibition rate, BEAS-2B, DHDK 11.3 μmol·L^−1
  inhibition at 11.3 µM: 3.1%
[2]; Homo sapiens, read-out: Inhibition rate, BEAS-2B, DHDK 34.0 μmol·L^−1
  inhibition at 34 µM: 4.82%
MDA-MB231
  IC50: 4.49 µM
HT-29
  IC50: 4.79 ± 0.54 µM
DU-145
  IC50: 4.62 ± 0.22 µM
MCF-7 xenograft tumour [3]; DHDK 40 mg kg^−1 vs cisplatin 5 mg kg^−1
  tumour inhibition rate of DHDK high-dose group as share of the cisplatin group: 74.6%
MCF-7 xenograft tumour [3]; group B, low-dose, DHDK micelles 10 mg kg^−1 every day for 9 days
  Tumour weight (mean): 597.04 ± 38.19
MCF-7 xenograft tumour [3]; group C, medium-dose, DHDK micelles 20 mg kg^−1 every day for 9 days
  Tumour weight (mean): 540.53 ± 63.76
MCF-7 xenograft tumour [3]; group D, high-dose, DHDK micelles 40 mg kg^−1 every day for 9 days
  Tumour weight (mean): 435.13 ± 140.10
MCF-7 xenograft tumour [3]; high-dose, DHDK 40 mg kg^−1 every day for 9 days
  Inhibition rate (IR) determined as tumour weight: 47.85%
MCF-7 xenograft tumour [3]; low-dose, DHDK 10 mg kg^−1 every day for 9 days
  Inhibition rate (IR) determined as tumour weight: 28.44%
MCF-7 xenograft tumour [3]; medium-dose, DHDK 20 mg kg^−1 every day for 9 days
  Inhibition rate (IR) determined as tumour weight: 35.22%
N87
  IC50: 10.8 ± 0.5 µM
SKMEL-28
  IC50: 9.26 ± 0.57 µM
A-549
  IC50: 8.01 ± 0.44 µM
MCF-7 xenograft tumour [4]; high-dose group, DHDK 40 mg kg^−1
  tumour histopathology: A large amount of tumour necrosis with nuclear envelope breakdown and dissolved nucleus
MCF-7 xenograft tumour [4]; low-dose group, DHDK 10 mg kg^−1
  tumour histopathology: A small amount of punctate nucleolysis and a low degree of necrosis
MCF-7 xenograft tumour [4]; medium-dose group, DHDK 20 mg kg^−1
  tumour histopathology: point necrosis and dissolved nucleus
SKBR3
  IC50: 1.71 ± 0.1 µM
[5]
  mouse weight course (in words): stable weight
In vivo; after dose conversion, DHDK 40 mg kg^−1 vs cisplatin 5 mg kg^−1
  AUC(0–t) of DHDK high-dose group as share of cisplatin group: 7.3%
In vivo; rat, in vivo, iv, 14 mg/kg
  AUC(0-inf): 534 ng·h/mL
  AUC(0-t): 459 ng·h/mL
  half-life: 1.79 h
In vivo; rat, tail vein injection 14 mg kg^−1 DHDK solution
  V 1: 0.037 L/kg
In vivo; rat, tail vein injection 14 mg kg^−1 DHDK solution, two-compartmental analysis
  t 1/2α: 3.84 min
[6]; DHDK 0.14 μmol·L^−1
  OD value (mean ± SD): 0.71 ± 0.0031
[6]; DHDK 0.42 μmol·L^−1
  OD value (mean ± SD): 0.71 ± 0.0098
[6]; DHDK 1.26 μmol·L^−1
  OD value (mean ± SD): 0.71 ± 0.0051
[6]; DHDK 3.8 μmol·L^−1
  OD value (mean ± SD): 0.70 ± 0.0035
[6]; DHDK 11.3 μmol·L^−1
  OD value (mean ± SD): 0.69 ± 0.0097
[6]; DHDK 34.0 μmol·L^−1
  OD value (mean ± SD): 0.68 ± 0.0075
[6]; [10]
  inhibition at 0.14 µM: 0.17%
  inhibition at 0.42 µM: 0.53%
  inhibition at 1.26 µM: 1.06%
  inhibition at 3.8 µM: 1.35%
  inhibition at 11.3 µM: 3.53%
  inhibition at 34 µM: 4.85%
[7]
  inhibition rate of each group on normal cells: less than 5%
Tissue distribution; Heart
  CL: 50.93 ± 26.52 L·kg/h
Tissue distribution; Kidney
  CL: 244.93 ± 9.95 L·kg/h
Tissue distribution; Liver
  CL: 5.846 ± 1.02 L·kg/h
Tissue distribution; Lung
  CL: 8.89 ± 1.97 L·kg/h
Tissue distribution; Spleen
  CL: 81.66 ± 45.73 L·kg/h
Tissue distribution; Sprague-Dawley (SD), kidney
  AUC(0-inf): 57.2 ± 32.3 ng·h/mL
Tissue distribution; Sprague-Dawley (SD), lung
  AUC(0-inf): 1630 ± 299 ng·h/mL
Tissue distribution; Sprague-Dawley (SD), spleen
  AUC(0-inf): 207 ± 84.3 ng·h/mL
Tissue distribution; both, SD, heart
  AUC(0-inf): 414 ± 364 ng·h/mL
Tissue distribution; both, SD, liver
  AUC(0-inf): 2450 ± 425 ng·h/mL
Tissue distribution; rats, 14 mg kg^−1 tail vein
  order of DHDK concentration in different tissues: lung > liver > heart > kidney > spleen
  order of clearance rates in tissues: kidney > spleen > heart > lung > liver
[8]
  toxicity in tissue slices: No toxicity was observed
Calu-3
  IC50: 6.65 ± 0.42 µM
[9]; Homo sapiens, read-out: Inhibition rate, LO2, DHDK 0.14 μmol·L^−1
  inhibition at 0.14 µM: 1.36%
[9]; Homo sapiens, read-out: Inhibition rate, LO2, DHDK 0.42 μmol·L^−1
  inhibition at 0.42 µM: 1.51%
[9]; Homo sapiens, read-out: Inhibition rate, LO2, DHDK 1.26 μmol·L^−1
  inhibition at 1.26 µM: 1.87%
[9]; Homo sapiens, read-out: Inhibition rate, LO2, DHDK 3.8 μmol·L^−1
  inhibition at 3.8 µM: 2.08%
[9]; Homo sapiens, read-out: Inhibition rate, LO2, DHDK 11.3 μmol·L^−1
  inhibition at 11.3 µM: 2.57%
[9]; LO2, DHDK 0.14 μmol·L^−1
  OD value (mean ± SD): 0.69 ± 0.013
[9]; LO2, DHDK 0.42 μmol·L^−1
  OD value (mean ± SD): 0.68 ± 0.039
[9]; LO2, DHDK 1.26 μmol·L^−1
  OD value (mean ± SD): 0.68 ± 0.022
[9]; LO2, DHDK 3.8 μmol·L^−1
  OD value (mean ± SD): 0.68 ± 0.031
[9]; LO2, DHDK 11.3 μmol·L^−1
  OD value (mean ± SD): 0.68 ± 0.0066
[9]; LO2, DHDK 34.0 μmol·L^−1
  Inhibition rate: 4.17%
  OD value (mean ± SD): 0.67 ± 0.025
A375
  IC50: 6.64 ± 0.4 µM
